Active and inactive are the calls of the source. The rule behind the calls is not given here.
Legend:
Rattus norvegicus [1] = species on record: Rattus norvegicus; experiment: Inhibitory activity against 48/80 induced release of Histamine from isolated rat peritoneal mast cells at a dose of 5*10e-4 mol; Inactive; format: functional, cell-based
Rattus norvegicus [2] = species on record: Rattus norvegicus; experiment: Inhibitory activity against 48/80 induced release of Histamine from isolated rat peritoneal mast cells at a dose of 2*10e-4 mol; format: functional
Summary of the method: (§1)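 Rat peritoneal cells (~10% mast cells) collected by lavage with Tris-HCl-buffered (10 mmol, pH 7.4) salt solution. The reaction was stopped on ice. Histamine was measured by o-phthalaldehyde fluorometry in duplicate, expressed as % of total minus spontaneous release, with % inhibition taken versus 48/80 alone.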

Rattus norvegicus [3] = species on record: Rattus norvegicus; experiment: Inhibitory activity against 48/80 induced release of Histamine from isolated rat peritoneal mast cells at a dose of 5*10e-4 mol; format: functional; summary of the method: as §1
Rattus norvegicus [4] = species on record: Rattus norvegicus; experiment: Inhibitory activity against 48/80 induced release of Histamine from isolated rat peritoneal mast cells at a dose of 10e-3 mol; Inactive; format: functional, cell-based; summary of the method: as §1
Rattus norvegicus [5] = species on record: Rattus norvegicus; experiment: Inhibitory activity against 48/80 induced release of Histamine from isolated rat peritoneal mast cells at a dose of 10e-3 mol; format: functional; summary of the method: as §1
Rattus norvegicus [6] = species on record: Rattus norvegicus; experiment: Inhibitory activity of histamine release at 2*10e-3 mol; format: functional
Rattus norvegicus [7] = species on record: Rattus norvegicus; experiment: Inhibitory activity on the compound (in 0.5% CMC solution) 48/80 induced release of Histamine rat mast cell degranulation at a dose of 0.25micorg/mL, incubated for 15 min at 37 degree C; format: functional
Summary of the method: (§2)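 Harvested rat peritoneal mast cells were preincubated 15 min at 37 °C with test compound suspended in 0.5% CMC (final 10^-3 mol/L). Degranulation was scored by inverted phase-contrast microscopy, counting >100 mast cells. % inhibition = 100[1 − (X − Z)/(Y − Z)], where Z corrects for degranulation in control medium.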

Rattus norvegicus [8] = species on record: Rattus norvegicus; experiment: (§3) Inhibitory activity on the compound 48/80 induced release of Histamine from isolated rat peritoneal mast cells at a dose of 5*10e-4 mol; format: functional; summary of the method: as §1
Rattus norvegicus [9] = species on record: Rattus norvegicus; experiment: as §3; format: functional; summary of the method: as §1; remark: listed apart in the source
Rattus norvegicus [10] = species on record: Rattus norvegicus; experiment: Inhibitory activity on the compound 48/80 induced release of Histamine from isolated rat peritoneal mast cells at a dose of 10e-3 mol; format: functional; summary of the method: as §1
Rattus norvegicus [11] = species on record: Rattus norvegicus; experiment: Inhibitory activity on the compound 48/80 induced release of Histamine from isolated rat peritoneal mast cells at a dose of 2*10e-4 mol; format: functional; summary of the method: as §1
Rattus norvegicus [12] = species on record: Rattus norvegicus; experiment: Inhibitory activity (10e-3 mol/L) against 48/80 induced rat mast cell degranulation at a dose of 0.25ug/mL, incubated for 15 min at 37 degree C; format: functional; summary of the method: as §2
Rattus norvegicus [13] = species on record: Rattus norvegicus; experiment: Inhibitory activity on compound (in 0.5% CMC solution) 48/80 induced rat mast cell degranulation at a dose of 0.25micorg/mL, incubated for 15 min at 37 degree C; format: functional; summary of the method: as §2

SMILES | inhibition (Rattus norvegicus [1]) | Inhibition (Rattus norvegicus [3]) | Inhibition (Rattus norvegicus [5]) | also measured
C=CCN1CCC2(CC1)Cc1ccccc1C(=O)O2 | inactive | – | – | –
CCCCCCN1CCC2(CC1)Cc1ccccc1C(=O)O2.Cl | – | 67% | – | Inhibition (Rattus norvegicus [2]): 32%
OCC1(c2ccccc2)CCN(Cc2ccccc2)CC1 | – | – | – | inhibition (Rattus norvegicus [4]): inactive
CN1CCC2(CC1)COC(=O)c1ccccc12 | inactive | – | – | –
Cl.O=C1OC2(CCN(CCc3ccccc3)CC2)Cc2ccccc21 | – | 6% | 86% | –
C[N+]1(Cc2ccccc2)CCC2(CC1)Cc1ccccc1C(=O)O2.[I-] (centres undefined) | – | – | – | Inhibition (Rattus norvegicus [6]): 28%
Cl.O=C1OC2(CCN(CCCc3ccccc3)CC2)Cc2ccccc21 | – | 18% | 85% | Inhibition (Rattus norvegicus [2]): 5%
Cl.O=C1OC2(CCN(Cc3ccccc3)CC2)Cc2ccccc21 | – | 40% | 76% | Inhibition (Rattus norvegicus [2]): 20%; Inhibition (Rattus norvegicus [7]): 94.5%
CCCCCCCCCCN1CCC2(CC1)Cc1ccccc1C(=O)O2 | – | – | – | inhibition (Rattus norvegicus [8]): inactive
O=C([O-])c1cc(=O)c2c(OCC(O)COc3cccc4oc(C(=O)[O-])cc(=O)c34)cccc2o1.[Na+].[Na+] [CROMOLYN SODIUM] | – | 58% | 80% | Inhibition (Rattus norvegicus [2]): 31%
Cl.O=C1OCC2(CCN(Cc3ccccc3)CC2)c2ccccc21 | – | – | – | Inhibition (Rattus norvegicus [2]): 5%; Inhibition (Rattus norvegicus [9]): 31%
CN(CCC1(C)COCc2ccccc21)Cc1ccccc1 (centres undefined) | – | – | – | Inhibition (Rattus norvegicus [7]): -8%
O=C1OCC2(CCN(CCc3ccccc3)CC2)c2ccccc21 | – | 94% | 100% | Inhibition (Rattus norvegicus [2]): 15%
CN1CCC2(CC1)Cc1ccccc1C(=O)O2 | inactive | – | – | –
CCOC(=O)C1c2ccccc2C(=O)OC12CCN(Cc1ccccc1)CC2.Cl (centres undefined) | – | 12% | 84% | –
Cl.O=C1OC2(CCN(CC3CCCCC3)CC2)Cc2ccccc21 | – | 47% | 83% | –

SMILES | inhibition (Rattus norvegicus [1]) | Inhibition (Rattus norvegicus [3]) | Inhibition (Rattus norvegicus [5]) | also measured
O=C1OC2(CCNCC2)Cc2ccccc21 | inactive | – | – | –
CCOC(=O)C1c2ccccc2C(=O)OC12CCN(C)CC2 (centres undefined) | inactive | – | – | –
O=C1OC2(CCN(C3CCCCC3)CC2)Cc2ccccc21 | inactive | – | – | –
CCCCCN1CCC2(CC1)Cc1ccccc1C(=O)O2.Cl | – | 35% | 79% | Inhibition (Rattus norvegicus [2]): 23%
CN1CCC(CO)(c2ccccc2)CC1 | – | – | – | inhibition (Rattus norvegicus [4]): inactive
CCCN1CCC2(CC1)Cc1ccccc1C(=O)O2 | inactive | – | – | –
CCCCCCCN1CCC2(CC1)Cc1ccccc1C(=O)O2.Cl | – | – | – | Inhibition (Rattus norvegicus [10]): 100%; Inhibition (Rattus norvegicus [11]): 64%; Inhibition (Rattus norvegicus [9]): 100%
CC(C)CN1CCC2(CC1)Cc1ccccc1C(=O)O2 | inactive | – | – | –
C=CCN1CCC2(CC1)OC(=O)c1ccccc1C2C(=O)OCC (centres undefined) | inactive | – | – | –
Cl.c1ccc(CCN2CCC3(CC2)COCc2ccccc23)cc1 | – | 96% | 100% | Inhibition (Rattus norvegicus [2]): 28%
CCCCN1CCC2(CC1)Cc1ccccc1C(=O)O2.Cl | – | 43% | 85% | Inhibition (Rattus norvegicus [2]): 18%
OCC1(c2ccccc2)CCN(CCc2ccccc2)CC1 | – | – | 49% | –
CN1CCC2(CC1)COCc1ccccc12 | inactive | – | – | –
Cl.O=C1OC2(CCN(c3ccccc3)CC2)Cc2ccccc21 | – | – | – | Inhibition (Rattus norvegicus [12]): 29.1%
CCCCCCCCN1CCC2(CC1)Cc1ccccc1C(=O)O2 | – | – | – | inhibition (Rattus norvegicus [8]): inactive
O=C1OC2(CCC(Cc3ccccc3)CC2)Cc2ccccc21 (centres undefined) | – | – | – | Inhibition (Rattus norvegicus [13]): 52%
